CDK5 inh: blocks human CDK5/p35 kinase activity | Q00535+Q15078 | Recombinant CDK5/p35, ADP-Glo luminescence, 60 min | inhibition, % at 10 µM | 330,000 compounds, 0.01% hits | AID 488839;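 active means highest replicate inhibition of at least 50% and at least 75% of replicates reaching 50%; inconclusive means only one of the two criteria met; inactive means both criteria failed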;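 further: plate controls were DMSO neutral control for no effect and GW8510 at 10 µM for full effect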
SR-BI DiI inh: mouse SR-BI HDL lipid transfer inhibition; ldlA[mSR-BI] CHO cells, DiI-HDL uptake fluorescence, 3 h; inhibition, % at 12.5 µM; 320,000 compounds, 0.96% hits; Q61009; AID 488896;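 active means mean replicate inhibition of at least 70% and a set share of replicates each scoring 70 or more; inconclusive means meets just one of the two criteria; inactive means fails both criteria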;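 further: 0% = median of neutral control wells and 100% = median of positive control wells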
SR-BI DiI-HDL act: enhances SR-BI lipid uptake from DiI-HDL. AID 504775. activation, % at 12.5 µM. CHO ldlA[mSR-BI] cells, DiI-HDL uptake fluorescence, 3 h; 100 = double the neutral-control signal. 320,000 compounds, 0.096% hits;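 active means mean replicate activation of at least 60% and every replicate at or above 60%; inconclusive means mean or all-replicate condition met, but not both; inactive means mean below 60% and not all replicates reaching 60%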;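 further: 0% = median plate neutral-control signal and 100% = twice that signal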
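system = CHO ldlA[mSR-BI] cells, LDL receptor-null, SR-BI overexpressing | medium = Ham's F12 with 0.5% BSA, HEPES 25 mM, pH 7.4 | probe or stimulus = DiI-HDL 10 µg/mL | compound dosing = single-point compound dose | incubation = compound exposure 3 h, 37 °C | technique = DiI fluorescence, bottom read | read-out = cell-associated DiI fluorescence as measure of HDL uptake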
dFosB act: enhances mouse delta FosB homodimer DNA binding. AID 493131. activation, % at 25 µM. P13346. purified delta FosB, TAMRA-CDK5 oligo fluorescence polarization; percent of positive-control signal above neutral wells. 340,000 compounds, 0.99% hits;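 active means mean activation above about 17%, with every replicate also reaching it, limit read from the data, passing the limit was not always enough; inconclusive means only one of the two conditions met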
Target sequence (P13346 whole entry, looked up): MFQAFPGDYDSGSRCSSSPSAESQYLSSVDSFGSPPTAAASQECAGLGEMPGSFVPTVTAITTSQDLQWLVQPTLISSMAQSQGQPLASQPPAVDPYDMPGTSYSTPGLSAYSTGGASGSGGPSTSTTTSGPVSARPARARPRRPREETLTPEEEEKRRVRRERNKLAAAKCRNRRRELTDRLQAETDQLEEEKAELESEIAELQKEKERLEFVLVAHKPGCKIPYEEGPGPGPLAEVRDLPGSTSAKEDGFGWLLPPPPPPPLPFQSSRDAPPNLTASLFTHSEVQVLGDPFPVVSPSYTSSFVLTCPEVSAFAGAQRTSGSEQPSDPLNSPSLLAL
The depositor's hits bear a star. An excerpt weighted towards active compounds, which were near 2% of everything screened.

Results for Nc1nc2ccccc2n1CCOc1ccc(F)cc1 ?
CDK5 inh: 1.3; SR-BI DiI inh: -34.6; SR-BI DiI-HDL act: 34.7; dFosB act: 4.9

How did O=C(CCCCCn1c(=S)[nH]c2ccc(Br)cc2c1=O)NCC1CCCO1 (stereo not drawn) do in these assays?
CDK5 inh: -0.2; SR-BI DiI inh: 19.8; SR-BI DiI-HDL act: -19.8; dFosB act: -4.0

How did COc1ccc(C2c3[nH]c4ccccc4c3CCN2Cc2cccn2-c2ncccn2)cc1C (stereo not drawn) do in these assays?
CDK5 inh: -1.7; SR-BI DiI inh: 9.8; SR-BI DiI-HDL act: -9.8; dFosB act: 32.2*

What do the screens show for `COC(=O)c1cc(S(=O)(=O)N2CCCCCC2)c[nH]1`?
CDK5 inh: -1.8; SR-BI DiI inh: -13.1; SR-BI DiI-HDL act: 13.1; dFosB act: -1.8

Results for O=C(CN(c1ccccc1)S(=O)(=O)c1ccccc1[N+](=O)[O-])Nc1cccnc1 ?
CDK5 inh: 1.8; SR-BI DiI inh: -9.7; SR-BI DiI-HDL act: 9.7; dFosB act: 0.3

How did O=C(NNc1c2ccccc2nc2ccccc12)C12CC3CC(CC(C3)C1)C2 do in these assays?
CDK5 inh: -3.3; SR-BI DiI inh: 13.6; SR-BI DiI-HDL act: -13.6; dFosB act: -4.5

What do the screens show for `CCOc1ccccc1C(=O)NCC(=O)OCCCOC(=O)CNC(=O)c1ccccc1OCC`?
CDK5 inh: 0.2; SR-BI DiI inh: 84.5*; SR-BI DiI-HDL act: -84.4; dFosB act: 4.0

What do the screens show for `O=C(COc1ccccc1)N/N=C/c1ccc([N+](=O)[O-])o1`?
CDK5 inh: -0.8; SR-BI DiI inh: -6.2; SR-BI DiI-HDL act: 6.2; dFosB act: 0.3

How did Cc1ccc(C(=O)N/C(=C\c2ccc(-c3cccc([N+](=O)[O-])c3)o2)C(=O)NCCCN2CCOCC2)cc1 do in these assays?
SR-BI DiI inh: 78.4*; SR-BI DiI-HDL act: -78.4; dFosB act: 8.7

How did O=C(CNC(=O)c1ccccc1Br)N/N=C/c1cc(Br)ccc1O do in these assays?
CDK5 inh: -1.2; SR-BI DiI inh: -14.0; SR-BI DiI-HDL act: 14.0; dFosB act: 32.1*

Results for Cc1ccc2nc(NC(=O)c3ccc(N4C(=O)CCC4=O)cc3)sc2c1 ?
CDK5 inh: 1.6; SR-BI DiI inh: 77.2*; SR-BI DiI-HDL act: -77.2; dFosB act: 1.4

What do the screens show for `Nc1nonc1-n1nnc(C(=O)N/N=C/c2c(F)cccc2Cl)c1-c1ccc2c(c1)OCO2`?
CDK5 inh: -2.0; SR-BI DiI inh: 31.4; SR-BI DiI-HDL act: -31.4; dFosB act: 4.1

How did Oc1ccc(/C=N/Nc2ccnc3cc(Cl)ccc23)c(O)c1O do in these assays?
CDK5 inh: 2.4; SR-BI DiI inh: 13.7; SR-BI DiI-HDL act: -13.7; dFosB act: 19.3*

How did COc1ccc2c(C)cc(SCC(=O)Nc3cc(C(N)=O)cc(C(N)=O)c3)nc2c1 do in these assays?
CDK5 inh: 1.2; SR-BI DiI inh: 7.1; SR-BI DiI-HDL act: -7.1; dFosB act: 67.6*

How did O=C(NCCc1nc2ccccc2[nH]1)/C(=C/c1ccc(F)cc1)NC(=O)c1ccco1 do in these assays?
CDK5 inh: -0.2; SR-BI DiI inh: 10.7; SR-BI DiI-HDL act: -10.7; dFosB act: -1.3

Results for Cc1ccc(NC(=S)NC(=O)CC2CC(C)(C)OC2=O)cc1 (stereo not drawn) ?
CDK5 inh: 0.3; SR-BI DiI inh: -30.6; SR-BI DiI-HDL act: 30.6; dFosB act: -6.8

What do the screens show for `C=CCC[C@@H](Cc1ccc(F)cc1)C(=O)OC[C@@H](Cc1c[nH]c2ccccc12)NC(=O)[C@@H](CC=C)CC(=O)N[C@@H](CO)Cc1ccccc1`?
CDK5 inh: 0.9; SR-BI DiI inh: -74.2; SR-BI DiI-HDL act: 74.2*; dFosB act: -11.3

How did CCC1(C(=O)OC)NC(c2ccco2)C2C(=O)N(c3ccc(C)cc3)C(=O)C21 (stereo not drawn) do in these assays?
CDK5 inh: 0.6; SR-BI DiI inh: -157.8; SR-BI DiI-HDL act: 157.8*; dFosB act: -0.2

Results for Cc1ccc(N(C)S(=O)(=O)c2cccc(C(=O)N3CCN(Cc4ccccc4)CC3)c2)cc1 ?
CDK5 inh: 0.3; SR-BI DiI inh: 60.1; SR-BI DiI-HDL act: -60.2; dFosB act: -6.4

Results for Cc1nc(NC(=O)/C=C/c2ccco2)sc1C ?
CDK5 inh: 1.9; SR-BI DiI inh: 7.6; SR-BI DiI-HDL act: -7.6; dFosB act: 1.3

Results for COc1cccc(/C=N\NC(=O)c2ccc(Cn3cc(Br)c([N+](=O)[O-])n3)o2)c1O ?
CDK5 inh: -0.1; SR-BI DiI inh: 101.0*; SR-BI DiI-HDL act: -101.0; dFosB act: 23.6*

Results for COc1ccc(Br)c(C(=O)N(C)CC(=O)Nc2ccc(N3CCOCC3)cc2)c1 ?
CDK5 inh: -0.7; SR-BI DiI inh: -4.6; SR-BI DiI-HDL act: 4.6; dFosB act: -1.2

How did Cc1cc(C(=O)CSc2ccccc2)cc(C)c1O do in these assays?
CDK5 inh: -0.7; dFosB act: -9.7

Results for CC1(C)C2CCC1(CS(=O)(=O)NCc1ccc(S(N)(=O)=O)cc1)C(=O)C2 (stereo not drawn) ?
CDK5 inh: -1.6; SR-BI DiI inh: -7.6; SR-BI DiI-HDL act: 7.6; dFosB act: -7.5

How did CCCc1cc(=O)[nH]c(SCC(=O)Nc2ccc(Cl)c(S(=O)(=O)N3CCOCC3)c2)n1 do in these assays?
CDK5 inh: -0.6; SR-BI DiI inh: 2.4; SR-BI DiI-HDL act: -2.4; dFosB act: -1.3

What do the screens show for `COc1ccc(/C=N/Nc2nc(-c3ccc(Cl)cc3)cc(C(F)(F)F)n2)c(OC)c1`?
CDK5 inh: -1.0; SR-BI DiI inh: 80.4*; SR-BI DiI-HDL act: -80.4; dFosB act: -2.3

What do the screens show for `O=C(Nc1cccc(-c2csc(Nc3cccc(C(F)(F)F)c3)n2)c1)c1ccccc1`?
CDK5 inh: -3.1; SR-BI DiI inh: 78.3*; SR-BI DiI-HDL act: -78.3; dFosB act: -0.5

What do the screens show for `CCN1CCc2c(OCc3ccccc3)cccc2C1=O`?
CDK5 inh: -1.4; SR-BI DiI inh: 80.1*; SR-BI DiI-HDL act: -80.1; dFosB act: -9.2

How did COC(=O)[C@]1(C)N[C@H](c2ccc(-c3cccc(Cl)c3)cc2)[C@@H]2C(=O)N(C)C(=O)[C@@H]21 do in these assays?
CDK5 inh: 1.0; SR-BI DiI inh: 20.3; SR-BI DiI-HDL act: -20.3; dFosB act: -10.4

How did O=C(Nc1ccc(N2CCOCC2)cc1)c1cc2c(s1)CCCCC2 do in these assays?
CDK5 inh: -5.6; SR-BI DiI inh: 87.8*; SR-BI DiI-HDL act: -87.8; dFosB act: -6.7

What do the screens show for `CC(=O)Nc1ccc(NC(=O)C(C)OC(=O)/C(C#N)=C/c2ccc(N(C)C)cc2)cc1` (stereo not drawn)?
CDK5 inh: 1.8; SR-BI DiI inh: 20.1; SR-BI DiI-HDL act: -20.1; dFosB act: 36.3*

Results for COc1ccc(Cn2c(SCc3cc(C)ccc3C)nc3cc(OC)c(OC)cc3c2=N)cc1 ?
CDK5 inh: -1.1; SR-BI DiI inh: -1.8; SR-BI DiI-HDL act: 1.8; dFosB act: 40.4*

How did O=C(N/N=C/c1cccnc1)c1cccc(Cl)c1 do in these assays?
CDK5 inh: 1.7; SR-BI DiI inh: -24.8; SR-BI DiI-HDL act: 24.8; dFosB act: -8.7

How did COc1ccccc1NC(=O)c1c(Nc2ccccc2F)sc(C(=O)Nc2cccc(Cl)c2)c1N do in these assays?
CDK5 inh: 2.4; SR-BI DiI inh: 74.6*; SR-BI DiI-HDL act: -74.6; dFosB act: 4.1
